Source: PubChem (Columbia University Molecular Screening Center)
This is one part of a sample in which hits are shown more often than they occur.
INS promoter act: activators of insulin promoter-driven GFP, primary screen, imaging, TRM-6 cells (human fetal islet line), eGFP reporter, cell count; plate-scaled: unstimulated 0, stimulated control 100; activation, % at 2 µM; 0.81% of 130,000 active; AID 1296, 2008;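 active means activation at 2 µM above a set limit, confirmed on inspection of the cell images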;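 further: share of cells whose green reporter signal exceeds an intensity cutoff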
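Material: TRM-6 insulin promoter–eGFP reporter cells. Buffer or medium: Low-glucose (5.5 mM) medium with tamoxifen. Probe or stimulus: tamoxifen at 0.75 µM added at seeding for reporter induction. Times: tamoxifen pre-incubation 15 h overnight, then compound exposure 48 h at 37 °C. Detection: high-content imaging of fixed cells with Hoechst nuclear stain.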
A number is an active result; n = inactive.

SMILES	INS promoter act
CS(=O)(=O)c1ccc(-c2nnn(CC(N)=O)n2)cc1	n
Nn1c(SCC(=O)NC(=O)Nc2ccc3c(c2)OCCO3)nnc1C1CC1	n
COc1cccc(C2Nc3ccccc3C(=O)N2O)c1O (stereo not given)	n
CCOCCCNC(=O)CN1C(=O)/C(=C/c2ccccc2)Sc2ccccc21	313
COCCn1c(C)cc(C(=O)CSc2nc3ccccc3s2)c1C	n
CC(=O)c1cn(CC(=O)Nc2ccc(C)cc2)c2ccccc12	n
CCc1ccc(NC(=O)N(CCN2CCOCC2)Cc2ccc3c(c2)CCCN3CC)cc1	n
CC(C)Cn1c(NCCO)nc2ccccc21	n
O=c1c2ccsc2ncn1Cc1ccccc1F	n
COc1cccc(/C=C/C(=O)OCC(=O)Nc2ccc(N3CCOCC3)cc2)c1OC	n
CC1(C)CC(=O)C2=C(C1)c1c(ccc3ccccc13)NC2c1ccc(Br)o1 (stereo not given)	n
CN(C1CCCCC1)S(=O)(=O)c1ccc(C(=O)N2CCN(c3nc4ccccc4s3)CC2)cc1	n
COc1ccc(-c2nnc(SCc3cc(C)ccc3C)n2N)cc1	n
CC1(C(=O)Oc2ccccc2)Cc2ccccc2C(=O)O1 (stereo not given)	n
O=C(CSc1nc2ccccc2[nH]1)NCCc1ccc(Cl)cc1	n
COc1ccc(Nc2nc(-c3cccs3)cs2)c(OC)c1	592.3
Cc1sc2nc(CN(C(=O)NC3CCCCC3)C3CCCCC3)[nH]c(=O)c2c1C	n
Cc1nn(CC(=O)NCc2ccc(-n3cccn3)cc2)c(C)c1[N+](=O)[O-]	n
CC(C)(C)OC(=O)N[C@@H](Cc1c[nH]c2ccccc12)c1nnc(SCC(N)=O)o1	n
Cc1nn(-c2ccccc2)c(Cl)c1/C=C1\N=C(c2ccccc2)OC1=O	n
Cc1ccc(C(=O)C(C(=O)/C=C/c2ccccc2)=C2SCCCS2)cc1	n
Cc1cc(OCC(=O)N(C(C)C)C(C)C)cc(C)c1Br	n
OCCN(Cc1ccccc1)Cc1cccc(F)c1	81
Cc1cc(C)c(-c2c(O)c3cnn(-c4ccccc4)c3[nH]c2=O)c(C)c1	n
CCCCNC(=O)c1ccc(CS(=O)(=O)Cc2ccccc2F)o1	n
SMILES	INS promoter act
O=C(COC(=O)c1cccs1)Nc1ccc(S(=O)(=O)N2CCOCC2)cc1	n
Cc1cc(C(F)(F)F)nc(SCC(=O)NC2CC3CCC2C3)n1 (stereo not given)	431.4
COc1ccccc1NS(=O)(=O)c1cccc2cccnc12	n
O=C(NC1CCCc2ccccc21)C1CCN(c2nnc(-n3cccc3)s2)CC1 (stereo not given)	185.7
Cc1ccc2c(c1)C(O)(CC(=O)/C=C/C=C/c1ccccc1)C(=O)N2 (stereo not given)	n
S=C(NC1CCCCC1)N1CCN(C/C=C/c2ccccc2)CC1	n
COc1cc(-c2nc(Cc3c(F)cccc3Cl)no2)cc(OC)c1OC	n
COc1cc(OC)cc(-c2nnc(SCc3c(F)cccc3Cl)o2)c1	n
O=C(ONC1=NCCCCC1)c1ccc([N+](=O)[O-])cc1	n
COc1ccc(CNC(=O)c2ccccc2SC)cc1	n
O=C(Nc1ccc(F)cc1)C1CCN(S(=O)(=O)c2cccs2)CC1	n
CC(C)(Oc1ccc(Br)cc1)C(=O)N1CCc2ccccc21	n
CCOC(=O)C(C)On1c(SC(C)C(=O)OCC)nc2ccccc2c1=O (stereo not given)	75.7
COc1ccc(NS(=O)(=O)c2cccc(NC(=O)c3cnccn3)c2)cc1Br	n
Cn1c(=O)c(-c2ccccc2)nc2ccccc21	n
